Assay results reported in ChEMBL document CHEMBL5058577, “EUbOPEN Chemogenomics Library 2 (Multiplex)” (2022).

Test system: U2OS
Assay: Multiplex assay against U2OS
Format: toxicity, cell-based
Settings: human
In short: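 Tubulin, mitochondrial-mass and membrane-permeability phenotypes are per cents of healthy-nucleus cells. Cells were gated by CellPathfinder machine learning into Hoechst high-intensity objects or normal cells, normal cells into healthy, pyknosed or fragmented nuclei, and pyknosed cells into mitotic or apoptotic. Before that, live cells stained at seeding with Hoechst33342, BioTracker Green Microtubule Cytoskeleton Dye, MitoTracker Red and Annexin V Alexa Fluor 680 were imaged on a CQ1 microscope at 37°C and 5% CO2 after compound addition.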

[1] = 12 h, 1 µM, compound concentration 1 uM, replicate 1
[2] = 12 h, 1 µM, compound concentration 1 uM, replicate 2
[3] = 12 h, 10 µM, compound concentration 10 uM, replicate 1
[4] = 12 h, 10 µM, compound concentration 10 uM, replicate 2
[5] = 24 h, 1 µM, compound concentration 1 uM, replicate 1
[6] = 24 h, 1 µM, compound concentration 1 uM, replicate 2
[7] = 24 h, 10 µM, compound concentration 10 uM, replicate 1
[8] = 24 h, 10 µM, compound concentration 10 uM, replicate 2
[9] = 48 h, 1 µM, compound concentration 1 uM, replicate 1
[10] = 48 h, 1 µM, compound concentration 1 uM, replicate 2
[11] = 48 h, 10 µM, compound concentration 10 uM, replicate 1
[12] = 48 h, 10 µM, compound concentration 10 uM, replicate 2

CN[C@@H](C)C(=O)N[C@H](C(=O)N1CCC[C@H]1C(=O)Nc1snnc1-c1ccccc1)C1CCCCC1 [GDC-0152]
Population Apoptotic (%) [1]: 60%
Population Fragmented Nuclei (%) [1]: 25%
Population Healthy Nuclei (%) [1]: 61%
Population Hoechst High Intensity Objects (%) [1]: 5%
Population Membrane Permeable-Phenotype (%) [1]: 51%
Population Mitochondria Different-Phenotype (%) [1]: 24%
Population Mitotic Cells (%) [1]: 39%
Population Normal (%) [1]: 94%
Population Pyknosed Nuclei (%) [1]: 13%
Population Tubulin-Different-Phenotype (%) [1]: 47%
Total Cell Count [1]: 176
Population Apoptotic (%) [2]: 89%
Population Fragmented Nuclei (%) [2]: 21%
Population Healthy Nuclei (%) [2]: 60%
Population Hoechst High Intensity Objects (%) [2]: 11%
Population Membrane Permeable-Phenotype (%) [2]: 50%
Population Mitochondria Different-Phenotype (%) [2]: 38%
Population Mitotic Cells (%) [2]: 10%
Population Normal (%) [2]: 88%
Population Pyknosed Nuclei (%) [2]: 17%
Population Tubulin-Different-Phenotype (%) [2]: 52%
Total Cell Count [2]: 121
Population Apoptotic (%) [3]: 72%
Population Fragmented Nuclei (%) [3]: 39%
Population Healthy Nuclei (%) [3]: 44%
Population Hoechst High Intensity Objects (%) [3]: 4%
Population Membrane Permeable-Phenotype (%) [3]: 65%
Population Mitochondria Different-Phenotype (%) [3]: 61%
Population Mitotic Cells (%) [3]: 27%
Population Normal (%) [3]: 95%
Population Pyknosed Nuclei (%) [3]: 16%
Population Tubulin-Different-Phenotype (%) [3]: 76%
Total Cell Count [3]: 208
Population Apoptotic (%) [4]: 70%
Population Fragmented Nuclei (%) [4]: 18%
Population Healthy Nuclei (%) [4]: 65%
Population Hoechst High Intensity Objects (%) [4]: 5%
Population Membrane Permeable-Phenotype (%) [4]: 73%
Population Mitochondria Different-Phenotype (%) [4]: 70%
Population Mitotic Cells (%) [4]: 29%
Population Normal (%) [4]: 94%
Population Pyknosed Nuclei (%) [4]: 15%
Population Tubulin-Different-Phenotype (%) [4]: 91%
Total Cell Count [4]: 114
Population Apoptotic (%) [5]: 72%
Population Fragmented Nuclei (%) [5]: 21%
Population Healthy Nuclei (%) [5]: 55%
Population Hoechst High Intensity Objects (%) [5]: 5%
Population Membrane Permeable-Phenotype (%) [5]: 20%
Population Mitochondria Different-Phenotype (%) [5]: 18%
Population Mitotic Cells (%) [5]: 27%
Population Normal (%) [5]: 94%
Population Pyknosed Nuclei (%) [5]: 23%
Population Tubulin-Different-Phenotype (%) [5]: 19%
Total Cell Count [5]: 196
Population Apoptotic (%) [6]: 85%
Population Fragmented Nuclei (%) [6]: 34%
Population Healthy Nuclei (%) [6]: 44%
Population Hoechst High Intensity Objects (%) [6]: 8%
Population Membrane Permeable-Phenotype (%) [6]: 25%
Population Mitochondria Different-Phenotype (%) [6]: 28%
Population Mitotic Cells (%) [6]: 14%
Population Normal (%) [6]: 91%
Population Pyknosed Nuclei (%) [6]: 21%
Population Tubulin-Different-Phenotype (%) [6]: 27%
Total Cell Count [6]: 144
Population Apoptotic (%) [7]: 68%
Population Fragmented Nuclei (%) [7]: 36%
Population Healthy Nuclei (%) [7]: 43%
Population Hoechst High Intensity Objects (%) [7]: 3%
Population Membrane Permeable-Phenotype (%) [7]: 53%
Population Mitochondria Different-Phenotype (%) [7]: 59%
Population Mitotic Cells (%) [7]: 31%
Population Normal (%) [7]: 96%
Population Pyknosed Nuclei (%) [7]: 20%
Population Tubulin-Different-Phenotype (%) [7]: 59%
Total Cell Count [7]: 220
Population Apoptotic (%) [8]: 92%
Population Fragmented Nuclei (%) [8]: 20%
Population Healthy Nuclei (%) [8]: 40%
Population Hoechst High Intensity Objects (%) [8]: 10%
Population Membrane Permeable-Phenotype (%) [8]: 59%
Population Mitochondria Different-Phenotype (%) [8]: 65%
Population Mitotic Cells (%) [8]: 7%
Population Normal (%) [8]: 89%
Population Pyknosed Nuclei (%) [8]: 38%
Population Tubulin-Different-Phenotype (%) [8]: 81%
Total Cell Count [8]: 121
Population Apoptotic (%) [9]: 93%
Population Fragmented Nuclei (%) [9]: 35%
Population Healthy Nuclei (%) [9]: 32%
Population Hoechst High Intensity Objects (%) [9]: 8%
Population Membrane Permeable-Phenotype (%) [9]: 16%
Population Mitochondria Different-Phenotype (%) [9]: 12%
Population Mitotic Cells (%) [9]: 6%
Population Normal (%) [9]: 91%
Population Pyknosed Nuclei (%) [9]: 32%
Population Tubulin-Different-Phenotype (%) [9]: 9%
Total Cell Count [9]: 246
Population Apoptotic (%) [10]: 88%
Population Healthy Nuclei (%) [10]: 30%
Population Membrane Permeable-Phenotype (%) [10]: 38%
Population Mitochondria Different-Phenotype (%) [10]: 17%
Population Mitotic Cells (%) [10]: 11%
Population Pyknosed Nuclei (%) [10]: 34%
Population Tubulin-Different-Phenotype (%) [10]: 27%
Total Cell Count [10]: 170
Population Apoptotic (%) [11]: 100%
Population Fragmented Nuclei (%) [11]: 47%
Population Healthy Nuclei (%) [11]: 22%
Population Hoechst High Intensity Objects (%) [11]: 11%
Population Membrane Permeable-Phenotype (%) [11]: 39%
Population Mitochondria Different-Phenotype (%) [11]: 39%
Population Mitotic Cells (%) [11]: 0%
Population Normal (%) [11]: 88%
Population Pyknosed Nuclei (%) [11]: 29%
Population Tubulin-Different-Phenotype (%) [11]: 43%
Total Cell Count [11]: 246
Population Apoptotic (%) [12]: 98%
Population Fragmented Nuclei (%) [12]: 45%
Population Healthy Nuclei (%) [12]: 8%
Population Hoechst High Intensity Objects (%) [12]: 14%
Population Membrane Permeable-Phenotype (%) [12]: 80%
Population Mitochondria Different-Phenotype (%) [12]: 50%
Population Mitotic Cells (%) [12]: 1%
Population Normal (%) [12]: 85%
Population Pyknosed Nuclei (%) [12]: 45%
Population Tubulin-Different-Phenotype (%) [12]: 80%
Total Cell Count [12]: 138
